Reference: ChEMBL document CHEMBL1144355, “Synthesis and antibacterial activity of the 4-quinolone-3-carboxylic acid derivatives having a trifluoromethyl group as a novel N-1 substituent” (2005)
Values after ≈ are worked out from the molar mass of the structure shown.

How the values were obtained:
Assay type in all cases: functional
[1] = tested on: Streptococcus pneumoniae; experiment: In vitro antibacterial activity against Streptococcus pneumoniae type III
Summary of the method: (§1)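 MIC (μg/mL) determined by agar dilution on Mueller–Hinton agar. Plates were incubated at 35 °C for 18 h. MIC was taken as the lowest agent concentration that prevented visible growth.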

[2] = tested on: Escherichia coli; experiment: In vitro antibacterial activity against Escherichia coli NIHJ JC-2; summary of the method: as §1
[3] = tested on: Staphylococcus aureus; experiment: In vitro antibacterial activity against Staphylococcus aureus Smith; summary of the method: as §1
[4] = tested on: Pseudomonas aeruginosa; experiment: In vitro antibacterial activity against Pseudomonas aeruginosa IID1210; summary of the method: as §1

SMILES: CN1CCN(c2cc3c(cc2F)c(=O)c(C(=O)O)cn3CCF)CC1
- MIC [1]: 1.56 µg/mL (≈ 4.44 µM)
- MIC [2]: 0.0125 µg/mL (≈ 0.0356 µM)
- MIC [3]: 0.2 µg/mL (≈ 0.569 µM)
- MIC [4]: 1.56 µg/mL (≈ 4.44 µM)

SMILES: CCn1cc(C(=O)O)c(=O)c2cc(F)c(N3CCN(C)CC3)cc21 [PEFLOXACIN]
- MIC [1]: 3.13 µg/mL (≈ 9.39 µM)
- MIC [2]: 0.025 µg/mL (≈ 0.075 µM)
- MIC [3]: 0.2 µg/mL (≈ 0.6 µM)
- MIC [4]: 1.56 µg/mL (≈ 4.68 µM)

SMILES: CN1CCN(c2cc3c(cc2F)c(=O)c(C(=O)O)cn3C(C)(C)C)CC1
- MIC [1]: 0.78 µg/mL (≈ 2.16 µM)
- MIC [2]: 0.025 µg/mL (≈ 0.0692 µM)
- MIC [3]: 0.2 µg/mL (≈ 0.553 µM)
- MIC [4]: 1.56 µg/mL (≈ 4.32 µM)

SMILES: CN1CCN(c2cc3c(cc2F)c(=O)c(C(=O)O)cn3C2CC2)CC1
- MIC [1]: 0.39 µg/mL (≈ 1.13 µM)
- MIC [2]: ≤ 0.0063 µg/mL
- MIC [3]: 0.1 µg/mL (≈ 0.29 µM)
- MIC [4]: 0.78 µg/mL (≈ 2.26 µM)

SMILES: NC1CCN(c2cc3c(cc2F)c(=O)c(C(=O)O)cn3C(F)(F)F)C1 (stereo unspecified)
- MIC [1]: 12.5 µg/mL (≈ 34.8 µM)
- MIC [2]: 0.39 µg/mL (≈ 1.09 µM)
- MIC [3]: 1.56 µg/mL (≈ 4.34 µM)
- MIC [4]: > 12.5 µg/mL

SMILES: CN1CCN(c2cc3c(cc2F)c(=O)c(C(=O)O)cn3C(F)(F)F)CC1.Cl
- MIC [1]: 3.13 µg/mL
- MIC [2]: 0.05 µg/mL
- MIC [3]: 0.78 µg/mL
- MIC [4]: 6.25 µg/mL

SMILES: CCn1cc(C(=O)O)c(=O)c2cc(F)c(N3CCNCC3)cc21 [NORFLOXACIN]
- MIC [1]: 3.13 µg/mL (≈ 9.8 µM)
- MIC [2]: 0.05 µg/mL (≈ 0.157 µM)
- MIC [3]: 0.39 µg/mL (≈ 1.22 µM)
- MIC [4]: 1.56 µg/mL (≈ 4.89 µM)

SMILES: CN1CCN(c2cc3c(cc2F)c(=O)c(C(=O)O)cn3C)CC1
- MIC [1]: 6.25 µg/mL (≈ 19.6 µM)
- MIC [2]: 0.05 µg/mL (≈ 0.157 µM)
- MIC [3]: 0.39 µg/mL (≈ 1.22 µM)
- MIC [4]: 1.56 µg/mL (≈ 4.89 µM)

SMILES: CN1CCN(c2cc3c(cc2F)c(=O)c(C(=O)O)cn3-c2ccc(F)cc2F)CC1
- MIC [1]: 0.39 µg/mL (≈ 0.934 µM)
- MIC [2]: 0.1 µg/mL (≈ 0.24 µM)
- MIC [3]: 0.1 µg/mL (≈ 0.24 µM)
- MIC [4]: 3.13 µg/mL (≈ 7.5 µM)
